The conditions of series [1]: cited from earlier work.
The format of series [2] is in vivo, human.
The conditions of series [3]: with tacrolimus; cited from earlier work.
For series [4] the following is noted: co‐administration of cyclosporine; cited from earlier work.
The next series relates to P‐gp. As to conditions: LLC‐PK1‐P‐gp cell monolayers; cited from earlier work.
The conditions of series [5]: cited from earlier work. This is another data set of the same source.
The nature of series [6]: Cyclosporine and tacrolimus trough concentrations before the third dose. The series is classed as in vivo, human. The following applies: tacrolimus 5 mg oral once daily, predose on day 3. A digest of the protocol:
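Healthy adult male volunteers (n=12) took each test compound orally once daily for 3 days in separate treatment periods (100 mg as soft gelatin capsules; 5 mg). They fasted from 10 h before to 2 h after dosing and avoided CYP-affecting medications. Blood was drawn immediately before the day-3 dose, processed by a certified clinical laboratory, and plasma concentrations were measured by validated LC-MS/MS.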

Setting [7] is: co‐administration with ketoconazole, humans.
[8] abbreviates: both, human, plasma, oral, 100 mg.
The mark [9] stands for this setting: in the presence of cyclosporine vs apixaban alone.
Where [10] appears, read: in the presence of tacrolimus vs apixaban alone.

Structures are written as SMILES. Where two headings read alike, the source gives them in different places.

As for `COc1ccc(-n2nc(C(N)=O)c3c2C(=O)N(c2ccc(N4CCCCC4=O)cc2)CC3)cc1` [Apixaban], in series [1] (administration with diltiazem), the “increase in apixaban AUC” value is on record as 1.4 fold and the “increase in apixaban C max” value is 1.3 fold. In addition, in series [1] (setting [7]), the “increase in apixaban AUC” value is reported as “twofold” and the “increase in apixaban C max” value is listed as 1.6 fold. Moreover, the apparent clearance CL/F in series [2] (apixaban 10 mg oral alone, arithmetic mean (SD) [minimum, maximum]) is listed as 5.8 L/h. Also, the T max in series [2] (apixaban with tacrolimus 5 mg daily for 3 days, median [minimum, maximum]) is 2.5 [1, 4] h. In addition, in series [2] (setting [8]), the Vd/F was 45 L and the half-life is 6.8 h. In series [2] (both, human, plasma, po, 10 mg), the Tmax was determined as 2.5 h, the Vd/F worked out at 89 L and the half-life was 12.1 h. For the same compound, in series [2] (setting [9]), the “GMR for apixaban AUC(0–tlast)” value is given as 120%, the “GMR for apixaban AUC(0–∞)” value stood at 119% and the “GMR for apixaban C max” value was determined as 143%. Also, in series [2] (setting [10]), the “GMR for apixaban AUC(0–tlast)” value is recorded as 78%, the “GMR for apixaban AUC(0–∞)” value amounted to 77% and the “GMR for apixaban C max” value stood at 87%. Also, the “increase in apixaban exposure” value in series [2] (with cyclosporine co-administration) is 20%. For the same compound, in series [2] (with tacrolimus co-administration), the “decrease in apixaban exposure” value stood at 22%.
In the case of `CC(C)c1c(C(=O)Nc2ccccc2)c(-c2ccccc2)c(-c2ccc(F)cc2)n1CC[C@@H](O)C[C@@H](O)CC(=O)O` [atorvastatin], the “impact on atorvastatin pharmacokinetics” value in series [3] was “no impact”.
As to `COc1cc2c(c(OC)c1OC)-c1ccc(OC)c(=O)cc1[C@@H](NC(C)=O)CC2` [colchicine], in series [4], the “increase in colchicine AUC(0–∞)” value is 215% and the “increase in colchicine C max” value is recorded as 224%.
`CC(=O)N1CCN(c2ccc(OCC3COC(Cn4ccnc4)(c4ccc(Cl)cc4Cl)O3)cc2)CC1` (stereo not shown) [ketoconazole]: in the series on P‐gp, the “inhibition of apixaban efflux” value is “extensively inhibited”.
Turning to `COc1ccc2c(O[C@@H]3C[C@H]4C(=O)N[C@]5(C(=O)NS(=O)(=O)C6CC6)C[C@H]5/C=C\CCCCN(C)C(=O)[C@@H]4C3)cc(-c3nc(C(C)C)cs3)nc2c1C` [simeprevir], in series [5] (with cyclosporine), the “increase in AUC(0‐24) of simeprevir” value is 5.8 fold and the “increase in C max of simeprevir” value was 4.7 fold. In series [5] (with tacrolimus), the “increase in AUC(0‐24) of simeprevir” value was 85% and the “increase in Cmax of simeprevir” value is recorded as 79%.
As for `C=CC[C@@H]1/C=C(\C)C[C@H](C)C[C@H](OC)[C@H]2O[C@@](O)(C(=O)C(=O)N3CCCC[C@H]3C(=O)O[C@H](/C(C)=C/[C@@H]3CC[C@@H](O)[C@H](OC)C3)[C@H](C)[C@@H](O)CC1=O)[C@H](C)C[C@@H]2OC` [tacrolimus], the “trough concentration, mean (SD)” value in series [6] is 3.8 (2.3) ng/mL.

The values are drawn from article PMC6226116 (Clinical and Translational Science, 2018).
